ChEMBL document CHEMBL4308918, “Rational Design of Cell-Active Inhibitors of PARP10” (ACS Med Chem Lett, 2019)

Columns and labels:
[1] = target: T1, Protein mono-ADP-ribosyltransferase PARP10 (Homo sapiens, UniProt Q53GL7); assay: Inhibition of human PARP10 catalytic domain assessed as reduction in MARylation of His6-tagged SRPK2 substrate after 60 mins in presence of NAD+ by chemifluorescence assay
T1 sequence (Q53GL7 whole entry): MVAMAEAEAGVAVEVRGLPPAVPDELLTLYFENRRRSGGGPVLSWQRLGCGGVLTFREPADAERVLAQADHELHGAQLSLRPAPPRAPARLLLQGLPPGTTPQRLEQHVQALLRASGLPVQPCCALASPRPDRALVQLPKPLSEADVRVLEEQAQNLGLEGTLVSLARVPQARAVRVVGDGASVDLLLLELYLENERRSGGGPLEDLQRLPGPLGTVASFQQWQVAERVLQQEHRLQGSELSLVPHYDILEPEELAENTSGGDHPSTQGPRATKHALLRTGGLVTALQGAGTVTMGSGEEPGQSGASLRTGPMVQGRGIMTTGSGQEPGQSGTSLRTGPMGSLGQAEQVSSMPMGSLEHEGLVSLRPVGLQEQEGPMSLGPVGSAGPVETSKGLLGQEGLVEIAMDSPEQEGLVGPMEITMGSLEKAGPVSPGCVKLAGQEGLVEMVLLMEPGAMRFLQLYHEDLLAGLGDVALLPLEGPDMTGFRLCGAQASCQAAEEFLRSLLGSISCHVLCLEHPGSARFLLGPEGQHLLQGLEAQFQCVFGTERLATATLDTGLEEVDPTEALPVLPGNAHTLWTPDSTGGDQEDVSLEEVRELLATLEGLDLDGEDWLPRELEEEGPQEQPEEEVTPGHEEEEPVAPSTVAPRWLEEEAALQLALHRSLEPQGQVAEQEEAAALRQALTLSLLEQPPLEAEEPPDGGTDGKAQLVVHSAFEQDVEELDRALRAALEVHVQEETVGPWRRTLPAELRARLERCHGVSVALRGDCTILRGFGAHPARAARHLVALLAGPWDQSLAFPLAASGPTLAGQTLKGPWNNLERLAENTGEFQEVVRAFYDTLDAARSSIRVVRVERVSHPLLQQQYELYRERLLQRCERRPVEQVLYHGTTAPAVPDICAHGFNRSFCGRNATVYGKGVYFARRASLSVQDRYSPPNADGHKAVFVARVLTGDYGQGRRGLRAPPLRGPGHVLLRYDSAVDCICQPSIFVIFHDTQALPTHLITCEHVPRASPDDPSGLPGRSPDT

[2] = Aqueous solubility of the compound; assay type: physicochemical; details: buffer
[3] = target: T2, Protein mono-ADP-ribosyltransferase PARP10 (Homo sapiens) (UniProt Q53GL7); assay: Inhibition of human PARP10 catalytic domain assessed as reduction in auto-MARylation at 30 uM after 60 mins in presence of 6-a-NAD+ by chemiluminescent immunoprecipitation assay relative to control
T2 sequence (whole entry): T1 sequence (Q53GL7 whole entry)

[4] = target: T3, Protein mono-ADP-ribosyltransferase TIPARP (Homo sapiens, UniProt Q7Z3E1); assay: Inhibition of human PARP7 assessed as reduction in MARylation of SRPK2 substrate after 60 mins in presence of 6-a-NAD+ by chemifluorescence assay
T3 sequence (Q7Z3E1 whole entry): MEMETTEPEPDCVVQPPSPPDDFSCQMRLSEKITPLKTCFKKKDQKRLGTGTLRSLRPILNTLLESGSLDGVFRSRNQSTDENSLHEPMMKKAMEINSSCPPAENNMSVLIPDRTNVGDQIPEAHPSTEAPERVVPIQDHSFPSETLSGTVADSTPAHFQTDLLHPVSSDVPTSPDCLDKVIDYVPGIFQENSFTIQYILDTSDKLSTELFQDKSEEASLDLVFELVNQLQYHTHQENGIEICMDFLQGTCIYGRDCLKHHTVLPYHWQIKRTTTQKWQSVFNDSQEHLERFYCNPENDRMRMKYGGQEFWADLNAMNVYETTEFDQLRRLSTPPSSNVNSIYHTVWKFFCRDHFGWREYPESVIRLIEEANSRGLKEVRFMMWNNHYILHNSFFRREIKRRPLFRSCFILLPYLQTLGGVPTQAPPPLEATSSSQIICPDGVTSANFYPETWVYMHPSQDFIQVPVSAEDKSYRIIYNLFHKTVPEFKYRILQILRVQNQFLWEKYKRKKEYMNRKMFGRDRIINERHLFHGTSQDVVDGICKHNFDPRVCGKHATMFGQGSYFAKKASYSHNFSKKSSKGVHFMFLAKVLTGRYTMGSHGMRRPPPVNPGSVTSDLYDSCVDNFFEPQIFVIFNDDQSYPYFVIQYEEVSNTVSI
Outline: (§1)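 Recombinant enzyme was tested in a 96-well plate assay that monitors MARylation of the substrate SRPK2 with the clickable 6-a-NAD+.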

[5] = species on record: Homo sapiens; assay: Selectivity ratio of IC50 for human PARP5B catalytic domain (1 to 572 residues) to IC50 for human PARP10 catalytic domain
Outline: (§2)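 Selectivity ratio is the IC50 for the given PARP divided by the IC50 for PARP10 catalytic domain. IC50s came from the 6-a-NAD+ SRPK2 plate assay or, for cell-expressed PARPs, the immunoprecipitation auto-MARylation assay.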

[6] = Inhibition of GFP-tagged human PARP6 long isoform expressed in HEK293T cells assessed as reduction in auto-MARylation after 60 mins in presence of 6-a-NAD+ by chemiluminescent immunoprecipitation assay; assay type: cell-based
[7] = species on record: Homo sapiens; assay: Selectivity ratio of IC50 for GFP-tagged human PARP8 expressed in HEK293T cells to IC50 for human PARP10 catalytic domain; assay type: cell-based; outline: as §2
[8] = species on record: Homo sapiens; assay: Selectivity ratio of IC50 for GFP-tagged human PARP6 long isoform expressed in HEK293T cells to IC50 for human PARP10 catalytic domain; assay type: cell-based; outline: as §2
[9] = species on record: Homo sapiens; assay: Selectivity ratio of IC50 for GFP-tagged human PARP6 short isoform expressed in HEK293T cells to IC50 for human PARP10 catalytic domain; assay type: cell-based; outline: as §2
[10] = target: T4, Protein mono-ADP-ribosyltransferase PARP16 (Homo sapiens, UniProt Q8N5Y8); assay: Inhibition of human transmembrane domain deficient His-SUMO-tagged PARP16 expressed in Escherichia coli BL21 assessed as reduction in MARylation of His6-tagged SRPK2 substrate after 60 mins in presence of 6-a-NAD+ by chemifluorescence assay; outline: as §1
T4 sequence (Q8N5Y8 whole entry): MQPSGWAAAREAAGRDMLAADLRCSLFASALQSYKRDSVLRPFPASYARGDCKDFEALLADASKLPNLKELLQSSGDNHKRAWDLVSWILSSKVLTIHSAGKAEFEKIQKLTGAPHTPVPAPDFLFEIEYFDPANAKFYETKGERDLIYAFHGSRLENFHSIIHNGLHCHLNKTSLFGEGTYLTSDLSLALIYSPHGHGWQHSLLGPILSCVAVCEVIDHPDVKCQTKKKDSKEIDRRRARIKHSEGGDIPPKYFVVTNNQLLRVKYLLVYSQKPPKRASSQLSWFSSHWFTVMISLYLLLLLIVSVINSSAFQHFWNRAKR

[11] = species on record: Homo sapiens; assay: Selectivity ratio of IC50 for full length human PARP3 to IC50 for human PARP10 catalytic domain; outline: as §2
[12] = species on record: Homo sapiens; assay: Selectivity ratio of IC50 for human PARP15 catalytic domain to IC50 for human PARP10 catalytic domain; outline: as §2
[13] = target: T2, Protein mono-ADP-ribosyltransferase PARP10 (Homo sapiens); assay: Inhibition of GFP-tagged human PARP10 expressed in HEK293T cells assessed as reduction in high molecular weight target protein MARylation after 3 hrs by Western blot analysis; assay type: cell-based
Outline: (§3)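 HEK293T cells transfected with GFP-PARP10 and treated with compound at 1−100 μM for 3 h. A Western blot using an ADP-ribose binding reagent detected PARP10 auto-MARylation and PARP10-mediated MARylation of high molecular weight targets.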

[14] = species on record: Homo sapiens; assay: Selectivity ratio of IC50 for human PARP14 catalytic-WWE domain (1459 to 1801 residues) expressed in Escherichia coli BL21 to IC50 for human PARP10 catalytic domain; outline: as §2
[15] = species on record: Homo sapiens; assay: Selectivity ratio of IC50 for full length human PARP2 to IC50 for human PARP10 catalytic domain; outline: as §2
[16] = Inhibition of GFP-tagged human PARP6 short isoform expressed in HEK293T cells assessed as reduction in auto-MARylation after 60 mins in presence of 6-a-NAD+ by chemiluminescent immunoprecipitation assay; assay type: cell-based
[17] = species on record: Homo sapiens; assay: Selectivity ratio of IC50 for human PARP7 to IC50 for human PARP10 catalytic domain; outline: as §2
[18] = target: Protein mono-ADP-ribosyltransferase PARP4 (Homo sapiens, UniProt Q9UKK3); assay: Inhibition of human PARP4 BRCT-catalytic domain (1 to 572 residues) assessed as reduction in MARylation of SRPK2 substrate after 60 mins in presence of 6-a-NAD+ by chemifluorescence assay; outline: as §1
[19] = species on record: Homo sapiens; assay: Selectivity ratio of IC50 for human transmembrane domain deficient His-SUMO-tagged PARP16 expressed in Escherichia coli BL21 to IC50 for human PARP10 catalytic domain; outline: as §2
[20] = species on record: Homo sapiens; assay: Selectivity ratio of IC50 for human PARP4 BRCT-catalytic domain (1 to 572 residues) to IC50 for human PARP10 catalytic domain; outline: as §2
[21] = species on record: Homo sapiens; assay: Selectivity ratio of IC50 for full length human PARP1 to IC50 for human PARP10 catalytic domain; outline: as §2
[22] = target: T2, Protein mono-ADP-ribosyltransferase PARP10 (Homo sapiens); assay: Inhibition of GFP-tagged human PARP10 expressed in HEK293T cells assessed as reduction in auto-MARylation after 3 hrs by Western blot analysis; assay type: cell-based; outline: as §3
[23] = species on record: Homo sapiens; assay: Selectivity ratio of IC50 for GFP-tagged human PARP12 expressed in HEK293T cells to IC50 for human PARP10 catalytic domain; assay type: cell-based; outline: as §2

Protein mono-ADP-ribosyltransferase PARP4, sequence (Q9UKK3 whole entry, the tested form may be a part): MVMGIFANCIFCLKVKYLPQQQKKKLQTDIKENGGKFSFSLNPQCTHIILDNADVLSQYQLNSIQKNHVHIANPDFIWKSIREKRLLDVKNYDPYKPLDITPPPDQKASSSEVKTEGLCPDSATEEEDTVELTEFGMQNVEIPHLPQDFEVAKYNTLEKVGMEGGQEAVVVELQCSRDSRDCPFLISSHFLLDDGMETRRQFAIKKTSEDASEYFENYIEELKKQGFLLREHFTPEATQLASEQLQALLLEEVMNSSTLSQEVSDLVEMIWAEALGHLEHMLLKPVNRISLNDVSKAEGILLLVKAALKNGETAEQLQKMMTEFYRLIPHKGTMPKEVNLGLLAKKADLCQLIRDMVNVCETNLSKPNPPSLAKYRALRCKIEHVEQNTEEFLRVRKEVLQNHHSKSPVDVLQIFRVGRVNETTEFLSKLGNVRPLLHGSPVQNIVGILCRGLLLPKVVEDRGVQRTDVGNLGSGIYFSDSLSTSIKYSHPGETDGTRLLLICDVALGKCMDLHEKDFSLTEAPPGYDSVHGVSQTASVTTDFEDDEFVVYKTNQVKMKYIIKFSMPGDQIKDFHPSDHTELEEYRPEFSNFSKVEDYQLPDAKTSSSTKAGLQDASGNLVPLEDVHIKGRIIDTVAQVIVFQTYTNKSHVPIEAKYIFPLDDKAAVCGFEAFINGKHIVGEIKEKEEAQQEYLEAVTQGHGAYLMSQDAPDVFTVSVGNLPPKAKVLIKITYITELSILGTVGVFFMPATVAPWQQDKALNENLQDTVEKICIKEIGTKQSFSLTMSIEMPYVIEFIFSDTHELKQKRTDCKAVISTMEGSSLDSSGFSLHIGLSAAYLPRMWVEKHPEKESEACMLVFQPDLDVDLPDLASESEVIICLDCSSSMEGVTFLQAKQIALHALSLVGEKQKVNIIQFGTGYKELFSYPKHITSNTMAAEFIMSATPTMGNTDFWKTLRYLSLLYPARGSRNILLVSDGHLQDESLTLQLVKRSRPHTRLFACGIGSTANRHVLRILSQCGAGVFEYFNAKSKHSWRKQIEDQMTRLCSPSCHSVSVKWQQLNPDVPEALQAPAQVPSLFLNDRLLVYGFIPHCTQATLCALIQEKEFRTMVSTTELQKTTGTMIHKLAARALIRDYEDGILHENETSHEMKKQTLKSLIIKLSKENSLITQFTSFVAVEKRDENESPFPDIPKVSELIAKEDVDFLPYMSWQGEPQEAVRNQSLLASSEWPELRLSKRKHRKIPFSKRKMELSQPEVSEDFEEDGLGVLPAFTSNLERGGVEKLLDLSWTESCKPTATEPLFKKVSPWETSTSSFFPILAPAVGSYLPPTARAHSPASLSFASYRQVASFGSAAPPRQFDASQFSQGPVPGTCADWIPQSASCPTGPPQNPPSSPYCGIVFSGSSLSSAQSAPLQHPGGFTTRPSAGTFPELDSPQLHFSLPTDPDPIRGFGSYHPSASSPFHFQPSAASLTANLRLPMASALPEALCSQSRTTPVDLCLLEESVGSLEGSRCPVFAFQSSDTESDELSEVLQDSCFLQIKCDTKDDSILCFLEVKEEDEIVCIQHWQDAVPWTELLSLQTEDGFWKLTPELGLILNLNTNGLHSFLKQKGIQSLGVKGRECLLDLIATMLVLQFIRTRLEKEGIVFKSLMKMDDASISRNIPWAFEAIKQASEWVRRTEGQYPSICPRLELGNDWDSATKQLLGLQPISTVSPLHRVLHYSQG

Cc1c(-c2ccccc2)ccc2c1CCNC2=O
IC50 [1]: 1600 nM
solubility [2]: Insoluble

O=C1NCCc2cc(Cc3ccccc3)ccc21
IC50 [1]: > 50000 nM

Cc1c(-c2cncc(C(F)(F)F)c2)ccc2c1CCNC2=O
IC50 [1]: 2700 nM

Cc1c(-c2cncc(F)c2)ccc2c1CCNC2=O
IC50 [1]: 2200 nM

Cc1ccc2c(c1)CCNC2=O
IC50 [1]: 33100 nM

Cc1c(-c2ccnc(C(F)(F)F)c2)ccc2c1CCNC2=O
IC50 [1]: 1800 nM
inhibition [3]: 80%
IC50 [4]: 19000 nM
Ratio IC50 [5]: > 37
IC50 [6]: > 30000 nM
Ratio IC50 [7]: > 10
Ratio IC50 [8]: > 10
Ratio IC50 [9]: > 10
IC50 [10]: 6700 nM
Ratio IC50 [11]: > 37
Ratio IC50 [12]: 23
inhibition [13]: Dose-dependent effect
Ratio IC50 [14]: 22
Ratio IC50 [15]: > 37
IC50 [16]: > 30000 nM
Ratio IC50 [17]: 7
IC50 [18]: > 100000 nM
Ratio IC50 [19]: 2.5
Ratio IC50 [20]: > 37
Ratio IC50 [21]: > 37
inhibition [22]: Dose-dependent effect
Ratio IC50 [23]: > 10

CC(=O)c1cccc(-c2ccc3c(c2)CCNC3=O)c1
IC50 [1]: 1600 nM

O=C1NCCc2c1cccc2-c1ccccc1
IC50 [1]: 35000 nM

Cc1c(-c2cnc3[nH]ccc3c2)ccc2c1CCNC2=O
IC50 [1]: 710 nM

Cc1c(-c2cccnc2)ccc2c1CCNC2=O
IC50 [1]: 2500 nM

O=C1NCCc2cc(Br)ccc21
IC50 [1]: 17100 nM

O=C1NCCc2cc(-c3cccc(F)c3)ccc21
IC50 [1]: 1400 nM

Cc1c(-c2ccc3[nH]ccc3c2)ccc2c1CCNC2=O
IC50 [1]: 1100 nM
